# MrgX1 ag = agonists of human MrgX1 receptor, primary screen, HEK293 cells, Fluo-4 calcium flux. Mas-related G-protein coupled receptor member X1 (Homo sapiens), Q96LB2. Fluo-4 calcium fluorescence, agonist mode; hits give high values. B-score at 10 µM. 0.44% of 310,000 active. AID 588627, 2011;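 active means calcium response B-score plate-corrected fluorescence ratio at least 3 library SD, with starting fluorescence B-score inside 5 SD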
# Target sequence (Q96LB2 whole entry, looked up): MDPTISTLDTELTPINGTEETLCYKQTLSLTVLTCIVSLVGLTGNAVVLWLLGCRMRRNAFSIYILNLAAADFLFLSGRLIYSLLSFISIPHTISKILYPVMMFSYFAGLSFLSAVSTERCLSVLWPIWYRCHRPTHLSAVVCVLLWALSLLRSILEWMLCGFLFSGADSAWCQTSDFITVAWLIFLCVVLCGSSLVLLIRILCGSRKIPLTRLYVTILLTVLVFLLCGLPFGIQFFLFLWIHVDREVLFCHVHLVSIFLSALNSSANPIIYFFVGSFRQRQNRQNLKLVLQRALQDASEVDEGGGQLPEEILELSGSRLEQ
#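 System – MrgX1-expressing HEK293 cells · Incubation – cells plated overnight, dye loaded 0.5 h 37 °C, 0.5 h room temperature · Technique – kinetic Fluo-4 NW fluorescence of intracellular calcium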
# RGS4 block = RGS4 inhibitors, primary screen, cell-based, HEK293 M3R inducible RGS4, calcium flux. Regulator of G-protein signaling 4 (Homo sapiens), P49798. Fluo-4 calcium flux; hits give high values; triggered by carbachol at its EC20. B-score at 10 µM. 0.45% of 310,000 active;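 active means B-score, a plate-corrected calcium signal, over three deviations above library mean, with baseline fluorescence within five deviations of library mean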;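 further: RGS4 expression induced by doxycycline in cells with stable M3 receptor; B-score is computed from the integrated fluorescence ratio over baseline after carbachol; higher B-score means a larger calcium signal and so more RGS4 inhibition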
# Target sequence (P49798 whole entry, looked up): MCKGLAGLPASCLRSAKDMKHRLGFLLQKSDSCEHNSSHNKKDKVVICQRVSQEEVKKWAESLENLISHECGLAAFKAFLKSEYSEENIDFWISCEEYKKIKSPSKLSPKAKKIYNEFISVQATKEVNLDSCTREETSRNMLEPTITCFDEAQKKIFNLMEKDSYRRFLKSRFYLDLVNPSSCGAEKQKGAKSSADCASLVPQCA
# RGS4 pot = RGS4 potentiators or activators, primary screen, cell-based, HEK293 M3R inducible RGS4, calcium flux; 0.92% of 310,000 active; carbachol calcium flux Fluo4; hits give low values; B-score at 10 µM;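 active means B-score of the integrated calcium signal more than 4 SD below the library mean, with starting fluorescence not abnormally high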;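 further: negative B-score means reduced calcium response which marks RGS4 activation or potentiation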
#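 Material: M3R-expressing HEK293 line, RGS4 induced by doxycycline | Schedule: Overnight RGS4 induction, 30 min dye load 37 °C, 20 min compound RT | Measured by: Fluo4 fluorescence kinetic imaging of calcium | Read-out: Integrated calcium ratio converted to B score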
# MrgX1 allo act = positive allosteric modulators of MrgX1, primary screen, HEK293 cells, Fluo-4 calcium flux; FDSS; hits give high values; B-score at 10 µM; 0.63% of 310,000 active; AID 588675, 2011;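 active means plate-corrected calcium response at least 3 library SD above typical, normal starting fluorescence, not activating the receptor alone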;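 further: compound read alongside a low EC10 to EC30 dose of BAM8-22 agonist; peak minus trough fluorescence over baseline measured at the second addition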
# MrgX1 antag = antagonists of human MrgX1 receptor, primary screen, HEK293 cells, Fluo-4 calcium flux. B-score at 10 µM. 1.3% of 310,000 active. AID 588676, 2011. BAM8-22 antagonism; hits give low values. Mas-related G-protein coupled receptor member X1 (Homo sapiens), Q96LB2;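 active means calcium-response B-score plate-corrected more than 3 library SD below zero, starting fluorescence within 5 deviations, no agonist response on first addition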;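 further: peak minus trough fluorescence over baseline after final BAM8-22 challenge near maximal dose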
# * = called active by the depositor; i = inactive; . = no result shown. Sampled rows, rich in hits. Any-hit rate of the full collection: about 3.5%.
SMILES,MrgX1 ag,RGS4 block,RGS4 pot,MrgX1 allo act,MrgX1 antag
Cc1cc(C)n(/N=C/c2ccccc2O)c(=O)c1,i,i,i,i,i
CS(=O)(=O)N(CC(=O)N1CCCC1)c1cccc(F)c1,i,i,i,i,i
CS(=O)(=O)N(CC(=O)Nc1cccc([N+](=O)[O-])c1)c1ccccc1,i,i,i,i,i
NC(=O)CSc1nnc(COc2ccc3ccccc3c2)o1,i,i,i,i,i
CC(NC(=O)CN1CCOCC1)c1ccccc1 (configuration not stated),i,i,i,i,i
CC(C)(C)NC(=O)CSc1nnc(CN2CCCCCC2=O)n1-c1ccccn1,i,i,i,i,i
Cc1nc(SCC(=O)Nc2ccc3c(c2)OCO3)c(C#N)c2c1CCCC2,i,i,i,i,i
CCc1noc(C)c1C(=O)N1CCCC(CCC(=O)NCc2cccc(OC)c2)C1 (configuration not stated),i,i,i,i,-6.5*
COc1ccc2nc(Nc3ccc4c(c3)OCO4)sc2c1,i,i,i,i,i
Cc1ccccc1Cn1ccc(NC(=O)c2cnn3c(C(F)(F)F)cc(-c4ccco4)nc23)n1,i,i,-7.5*,i,i
COc1ccc(NC(=O)c2cc(S(=O)(=O)N3CCCCC3)ccc2N2CCCCC2)cn1,i,i,-7*,i,i
O=C(Cc1cccs1)Nc1ccc(-c2nnn(CC(=O)N3CCOCC3)n2)cc1,i,i,i,i,-6.4*
CC(Sc1nccn1C)C(=O)Nc1ccc(Cl)cn1 (configuration not stated),i,i,i,i,i
OCCN1C[C@H](O)[C@@H](O)[C@H](O)[C@H]1CO,i,i,i,i,-9.5*
O=[N+]([O-])c1cc(-c2nnc(Nc3ccc(O)cc3)c3ccccc23)ccc1N1CCOCC1,i,i,i,i,-4.7*
Cc1ccc(-c2noc(-c3cc(C(C)(C)C)nn3Cc3ccccc3)n2)cc1,i,i,i,i,-6.8*
O=C(Nc1ccccc1)c1ccc(-c2ccc(Br)cc2)o1,i,i,i,i,i
CCOc1cc(/C=N/NC(=O)Cn2nc([N+](=O)[O-])cc2C)ccc1OCc1ccc(F)cc1,i,i,i,i,-4.9*
CCCCc1nc2ccccc2c(=O)n1NC(=O)c1c(O)c2ccccc2n(C)c1=O,i,i,i,i,-5.8*
COC(=O)Nc1ccc([N+](=O)[O-])cc1OC,i,i,i,i,-7.4*
CC1=C/C(=N\OS(=O)(=O)c2ccccc2)C(C)=CC1=O,i,.,.,15*,i
CCCCCCN(C(=O)CCCCCN1C(=O)NC(c2ccc(-c3ccccc3)cc2)C(C(=O)OCc2ccccc2)=C1C)C(C)C(=O)NCCCC (configuration not stated),i,i,i,i,-4.6*
CCN(CC)CCOC(=O)C1c2ccccc2Oc2ccccc21,i,i,-11*,i,i
CCOC(=O)c1c(SCC(=O)Nc2nccs2)nc(C)c(C)c1C,i,i,i,i,i
CCCC#CCN1CCN(C23CC4CC(CC(C4)C2)C3)CC1,i,i,i,i,i
SMILES,MrgX1 ag,RGS4 block,RGS4 pot,MrgX1 allo act,MrgX1 antag
O=C(c1ccco1)N1CCN(C(=O)c2cc(-c3ccncc3)nc3ccc(Br)cc23)CC1,i,i,i,i,i
COc1ccc(CC(=O)N(C)CC(=O)Nc2cccc(F)c2)cc1S(=O)(=O)N1CCOCC1,i,i,i,i,-5.3*
CN(/N=C/c1cc([N+](=O)[O-])ccc1O)c1ccccc1,i,i,i,i,i
CCC(=O)N1CC2(CC(c3cccc(NC(=O)COc4ccc(Cl)cc4)c3)=NO2)C[C@@H]1C(N)=O (some centres not stated),.,i,i,.,.
OC1CCC(NC(=S)Nc2ccc(SC(F)F)cc2)CC1 (configuration not stated),i,i,i,i,i
O=C(NC1CCN(Cc2ccccc2)CC1)c1ccccc1OCc1ccccc1Cl,i,i,i,10*,i
COC(=O)c1sc(NC(=O)CCCn2nc([N+](=O)[O-])cc2C)c(C(=O)OC)c1C,i,i,i,i,-6.1*
CCn1nc(C)cc1-c1nnc(Sc2ncc([N+](=O)[O-])s2)n1C,38*,i,-7.9*,i,i
Cc1ccc(NCc2nc(SCC(=O)Nc3ccccc3)n[nH]2)cc1,i,i,i,i,i
CCCOc1ccc(-c2nn(-c3ccccc3)cc2/C=C2\SC(=S)N(C3CCS(=O)(=O)C3)C2=O)cc1 (configuration not stated),i,i,i,i,i
O=C(O)c1ccc2c(=O)n3c(nc2c1)/C(=C/c1ccccc1Br)CC3,i,i,i,i,i
CN(C)CCCN(C(=O)c1ccc(S(=O)(=O)N(C)C2CCCCC2)cc1)c1nc2ccc(Br)cc2s1,i,i,-8.7*,i,i
CC(C)(C)c1ccc(/C=N/NC(=O)C[n+]2ccccc2)cc1,i,i,-7.1*,i,i
CCOc1cc(/C=C2\SC(=S)N(NS(=O)(=O)c3ccccc3)C2=O)ccc1O,34*,i,i,i,i
Cc1ccc(OCC(=O)Nc2ccc3oc(=O)ccc3c2)c(C)c1,i,i,i,i,i
CN(C)c1nc(F)c(F)c(S(=O)(=O)c2ccccc2)c1F,i,i,i,i,i
N#Cc1nc(COc2ccc(Cl)cc2)oc1N1CCN(Cc2ccccc2)CC1,i,i,-7*,i,i
Cc1nn2c(N3CCCC3)cc(C(C)C)nc2c1-c1ccccc1,i,i,-7.1*,i,i
O=C(Cc1ccc(F)cc1)Nc1nc(-c2ccc(F)c(F)c2)cs1,i,i,i,i,i
CCC(=O)Nc1ccc(NC(=O)c2cccc3c(Br)cccc23)cc1,i,i,i,i,i
O=C(Cc1ccccc1)N1CCN=C1SCc1cccc([N+](=O)[O-])c1,i,i,i,i,i
O=C(Nc1ccc([N+](=O)[O-])cc1)Nc1ccon1,i,i,i,i,-4.6*

# Screens deposited in PubChem by Johns Hopkins Ion Channel Center.
